For data set [1], the system named is Plasmodium falciparum. As to the kind of experiment: Antiplasmodial activity against chloroquine-resistant Plasmodium falciparum K1 infected in human erythrocytes assessed as parasite growth inhibition. Particulars: K1, Erythrocyte. Format: functional, organism-based.
The subject of data set [2] is Plasmodium falciparum. The data set is described as follows: Antiplasmodial activity against chloroquine-resistant Plasmodium falciparum FCR3 infected in human erythrocytes assessed as parasite growth inhibition. It is filed as functional, organism-based. The settings on record: FCR-3/Gambia, Erythrocyte.
For data set [3], the system named is Plasmodium falciparum. The data set is described as follows: Antiplasmodial activity against Plasmodium falciparum assessed as parasite growth inhibition. It is filed as functional.
The test system of data set [4] is Plasmodium falciparum. As to the kind of experiment: Antiplasmodial activity against multidrug-resistant Plasmodium falciparum Dd2 infected in human A-positive erythrocytes assessed as reduction in parasitemia incubated for 72 hrs by fluorescence-based SYBR-Green-1 assay. The settings on record: Dd2, Erythrocyte. Format: functional, organism-based.
Data set [5] can be described thus: Selectivity index, ratio of EC50 for human HepG2 cells to EC50 for antiplasmodial activity against multidrug-resistant Plasmodium falciparum Dd2 infected in human A-positive erythrocytes. Format: toxicity, cell-based. Particulars: read-out: Ratio EC50.
The next data set concerns HepG2. The data set is described as follows: Cytotoxicity against human HepG2 cells assessed as decrease in cell viability measured after 48 hrs by MTS assay. It is filed as cell-based. The settings on record: HepG2, 48 h. The essentials:
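After 48 h at 37 °C and 5% CO2, MTS was added for 4 h and absorbance read at 490 nm. Values were normalized to Triton X-100-lysed wells (0% growth) and untreated wells. EC50 is the mean of triplicate experiments.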
Background: Formazan colour is commonly taken as a measure of viable cells.

Values after ≈ are worked out from the molar mass of the structure shown. Where a SMILES comes first, the peptide text is derived from it. [ ]: non-standard residue; d: D form. The star is where a group is joined. X1 = CC(C)C[C@@H](C[N+]1=C2CCCN2CCC1)N*; Pip = O=C(O)[C@@H]1CCCCN1; Iva = CC[C@](C)(N)C(=O)O; Aib = CC(C)(N)C(=O)O; βAla = NCCC(=O)O Some results are limits rather than exact numbers.

These results are taken from ChEMBL document CHEMBL4811229, “Leveraging Peptaibol Biosynthetic Promiscuity for Next-Generation Antiplasmodial Therapeutics” (J Nat Prod, 2021).

Consider `CCCCCCC/C=C\CCCCCCCC(=O)N[C@H](C(=O)N1C[C@H](C)C[C@H]1C(=O)N[C@H](C(=O)N[C@@H](CC(N)=O)C(N)=O)C(C)C)[C@@H](C)O` (HELM PEPTIDE1{[CCCCCCC/C=C\CCCCCCCC(=O)[*:2]].T.[C[C@@H]1C[C@@H](C(=O)[*:2])N([*:1])C1].V.N.[am]}$$$$V2.0), for which the EC50 with Plasmodium falciparum [1] and in the data set on Plasmodium falciparum [2] was 150 nM in each case.
Regarding `CCC(=O)CCCCC[C@@H]1NC(=O)[C@H]2CCCCN2C(=O)[C@H]([C@@H](C)CC)NC(=O)[C@H](Cc2cn(OC)c3ccccc23)NC1=O` [APICIDIN], in the data set with Plasmodium falciparum [3], the MIC is 0.19 µM (≈ 0.119 µg/mL).
`CC(=O)NC(C)(C)C(=O)N[C@@H](CC(N)=O)C(=O)N[C@@H](CC(C)C)C(=O)NC(C)(C)C(=O)N1CCC[C@H]1C(=O)N[C@@H](CO)C(=O)N[C@H](C(=O)NC(C)(C)C(=O)N1CCC[C@H]1C(=O)NC(C)(C)C(=O)N[C@@H](CC(C)C)C(=O)NC(C)(C)C(=O)N1CCC[C@H]1C(=O)N[C@H](CO)CC(C)C)C(C)C` (HELM PEPTIDE1{[ac].[Aib].N.L.[Aib].P.S.V.[Aib].P.[Aib].L.[Aib].P.[CC(C)C[C@@H](CO)N[*:1]]}$$$$V2.0): the EC50 is 710 nM in the data set with Plasmodium falciparum [4] and above 25000 nM in the data set with HepG2. The selectivity ratio in data set [5] was above 35.
In the case of `CCCCCCC/C=C\CCCCCCCC(=O)N[C@H](C(=O)N1C[C@H](C)C[C@H]1C(=O)N[C@H](C(=O)N[C@@H](CC(N)=O)C(=O)N[C@@H](C)[C@H]1N[C@@H](CO)[C@H](O)[C@@H](CCCCCCCCCCCCC)O1)C(C)C)[C@@H](C)O`, the EC50 in the data set with Plasmodium falciparum [1] and in the data set on Plasmodium falciparum [2] was 150 nM each time.
For the compound `CC[C@H](C)[C@H](NC(=O)[C@H](C)NC(=O)[C@@H]1CCCN1C(=O)C(C)(C)NC(=O)[C@H](CC(C)C)NC(=O)[C@H](CC(N)=O)NC(=O)C(C)(C)NC(C)=O)C(=O)NC(C)(C)C(=O)N1CCC[C@H]1C(=O)NC(C)(C)C(=O)N[C@@H](CC(C)C)C(=O)NC(C)(C)C(=O)N1CCC[C@H]1C(=O)N[C@H](CO)CC(C)C` (HELM PEPTIDE1{[ac].[Aib].N.L.[Aib].P.A.I.[Aib].P.[Aib].L.[Aib].P.[CC(C)C[C@@H](CO)N[*:1]]}$$$$V2.0), the EC50 was 420 nM in the data set with Plasmodium falciparum [4] and above 25000 nM with HepG2. Moreover, in data set [5], the selectivity ratio is above 60.
Consider `CC(=O)NC(C)(C)C(=O)N[C@@H](C)C(=O)N[C@@H](C)C(=O)N[C@@H](C)C(=O)NC(C)(C)C(=O)NC(C)(C)C(=O)N[C@@H](CCC(N)=O)C(=O)NC(C)(C)C(=O)N[C@@H](CC(C)C)C(=O)NC(C)(C)C(=O)NCC(=O)N[C@@H](CC(C)C)C(=O)NC(C)(C)C(=O)N1CCC[C@H]1C(=O)N[C@H](C(=O)NC(C)(C)C(=O)NC(C)(C)C(=O)N[C@@H](CCC(N)=O)C(=O)N[C@@H](CCC(N)=O)C(=O)N[C@H](CO)Cc1ccccc1)C(C)C` (HELM PEPTIDE1{[ac].[Aib].A.A.A.[Aib].[Aib].Q.[Aib].L.[Aib].G.L.[Aib].P.V.[Aib].[Aib].Q.Q.[OC[C@H](Cc1ccccc1)N[*:1]]}$$$$V2.0), for which the EC50 with Plasmodium falciparum [4] amounted to 320 nM; in the data set on HepG2, 5770 nM. In addition, in data set [5], the selectivity ratio was determined as 18.
For `CC(=O)NC(C)(C)C(=O)N[C@@H](C)C(=O)N[C@@H](C)C(=O)N[C@@H](C)C(=O)NC(C)(C)C(=O)NC(C)(C)C(=O)N[C@@H](CCC(N)=O)C(=O)NC(C)(C)C(=O)N[C@H](C(=O)NC(C)(C)C(=O)NCC(=O)N[C@@H](CC(C)C)C(=O)NC(C)(C)C(=O)N1CCC[C@H]1C(=O)N[C@H](C(=O)NC(C)(C)C(=O)NC(C)(C)C(=O)N[C@@H](CCC(N)=O)C(=O)N[C@@H](CCC(N)=O)C(=O)N[C@H](CO)Cc1ccccc1)C(C)C)C(C)C` (HELM PEPTIDE1{[ac].[Aib].A.A.A.[Aib].[Aib].Q.[Aib].V.[Aib].G.L.[Aib].P.V.[Aib].[Aib].Q.Q.[OC[C@H](Cc1ccccc1)N[*:1]]}$$$$V2.0), the 50% effective concentration (EC50) came out at 560 nM in the data set with Plasmodium falciparum [4] and 9280 nM in the data set on HepG2. Moreover, in data set [5], the selectivity ratio turned out to be 17.
As for `CCCCCCCC(=O)NC(C)(C)C(=O)NCC(=O)N[C@@H](CC(C)C)C(=O)NC(C)(C)C(=O)NCC(=O)NCC(=O)N[C@@H](CC(C)C)C(=O)NC(C)(C)C(=O)NCC(=O)N[C@H](C(=O)N[C@H](CO)CC(C)C)[C@@H](C)CC`, the EC50 was found to be 930 nM in the data set with Plasmodium falciparum [4] and 8090 nM in the data set on HepG2. The selectivity ratio in data set [5] was 9.
`CC[C@](C)(NC(=O)[C@H](CC(C)C)NC(=O)[C@H](C)NC(=O)C(C)(C)NC(=O)[C@@H]1CCCCN1C(=O)C(C)(C)NC(=O)C(C)(C)NC(=O)CNC(=O)CCNC(=O)[C@H](CC(C)C)NC(=O)C(C)(C)NC(=O)C(C)(C)NC(=O)[C@@H]1CCCCN1C(=O)C(C)(C)NC(=O)[C@@H]1CCCCN1C(C)=O)C(=O)N[C@@H](CC(C)C)C[N+]1=C2CCCN2CCC1` (Ac-[Pip][Aib][Pip][Aib][Aib]L[βAla]G[Aib][Aib][Pip][Aib]AL[Iva]-X1): the EC50 with Plasmodium falciparum [4] was 390 nM; in the data set with HepG2, above 25000 nM. In addition, the selectivity ratio in data set [5] was above 64.
Turning to `CC[C@H](C)[C@H](NC(=O)[C@H](C)NC(=O)[C@@H]1CCCN1C(=O)C(C)(C)NC(=O)[C@H](CC(C)C)NC(=O)[C@H](CCC(N)=O)NC(=O)C(C)(C)NC(C)=O)C(=O)NC(C)(C)C(=O)N1CCC[C@H]1C(=O)NC(C)(C)C(=O)N[C@@H](CC(C)C)C(=O)N[C@](C)(CC)C(=O)N1CCC[C@H]1C(=O)N[C@H](CO)CC(C)C`, the EC50 was 630 nM in the data set on Plasmodium falciparum [4] and above 25000 nM in the data set with HepG2. Also, the selectivity ratio in data set [5] is above 40.
Consider `CC[C@H](C)[C@H](NC(=O)[C@H](CO)NC(=O)[C@@H]1CCCN1C(=O)C(C)(C)NC(=O)[C@H](CC(C)C)NC(=O)[C@H](CC(N)=O)NC(=O)C(C)(C)NC(C)=O)C(=O)NC(C)(C)C(=O)N1CCC[C@H]1C(=O)NC(C)(C)C(=O)N[C@@H](CC(C)C)C(=O)NC(C)(C)C(=O)N1CCC[C@H]1C(=O)N[C@H](CO)CC(C)C` (HELM PEPTIDE1{[ac].[Aib].N.L.[Aib].P.S.I.[Aib].P.[Aib].L.[Aib].P.[CC(C)C[C@@H](CO)N[*:1]]}$$$$V2.0), for which the figures for the EC50 with Plasmodium falciparum [4] and in the data set with HepG2 were 630 nM and above 25000 nM, respectively. Further, the selectivity ratio in data set [5] was above 40.

As usually defined, the EC50 is the concentration giving half of the maximal effect. Broadly, the MIC is the lowest concentration that inhibits growth of the organism.
